Data set [1] concerns Ehrlich. Description: Antitumor activity against mouse EAC cells transplanted in Albino mouse assessed as decrease in number of living cells at 10 mg/kg, po QD for 2 weeks using trypan blue staining by Neubauer hemocytometry relative to control. Type of data set: functional, organism-based. More on the design: dose 10 mg/kg. In short, it runs like this:
(§1)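 Female albino mice each received 0.2 ml EAC ascites intraperitoneally (stock aliquot diluted 1:50 in saline). Dosing was 10 mg/kg in 10% DMSO by gastric intubation, daily for 2 weeks from the day of inoculation, against a 10% DMSO vehicle group (12 mice per group). At the end, under ether, 0.2 ml saline was given ip and ascites aspirated 1 min later. Aliquot volume was measured. Live and dead cells were counted by trypan blue on a Neubauer haemocytometer. Mean ± SE, LSD.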

For data set [2], the system named is Ehrlich. The data set can be described thus: Antitumor activity against mouse EAC cells transplanted in Albino mouse assessed as decrease in total number of cells at 10 mg/kg, po QD for 2 weeks using trypan blue staining by Neubauer hemocytometry relative to control. It counts as functional, organism-based. Also on record: dose 10 mg/kg. In outline: as §1
The nature of data set [3]: Antitumor activity against mouse EAC cells transplanted in Albino mouse assessed as decrease in EAC-aliquot volume at 10 mg/kg, po QD for 2 weeks relative to control (Rvb= 5.77+/-0.39 ml). It counts as functional, Ehrlich. In short, it runs like this: as §1
Data set [4] can be described thus: Antitumor activity against mouse EAC cells transplanted in Albino mouse assessed as increase in survival at 10 mg/kg, po QD for 2 weeks relative to control. It counts as functional, Ehrlich. In outline:
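Female albino mice inoculated i.p. with 0.2 ml 1:50 saline-diluted EAC; oral gavage in 10% DMSO daily between 10 and 12 AM for 2 successive weeks from inoculation day; vehicle-treated controls (12 mice per group). Survival percent = survived/total animals × 100.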

The nature of data set [5]: Toxicity in Albino mouse assessed as mortality after 48 hrs. It counts as organism-based. The settings on record: in vivo.
Data set [6] concerns Ehrlich. The data set can be described thus: Antitumor activity against mouse EAC cells transplanted in Albino mouse assessed as increase in number of dead cells at 10 mg/kg, po QD for 2 weeks using trypan blue staining by Neubauer hemocytometry relative to control. Type of data set: functional, organism-based. Also on record: dose 10 mg/kg. In outline: as §1
A short description of data set [7]: Antitumor activity against mouse EAC cells transplanted in Albino mouse assessed as increase in cell mortality rate at 10 mg/kg, po QD for 2 weeks using trypan blue staining by Neubauer hemocytometry relative to control. Type of data set: functional, Ehrlich. In short, it runs like this:
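Female albino mice given 0.2 ml EAC (1:50 dilution in saline of aliquot from stock mice) i.p.; dosed orally by gastric intubation in 10% DMSO daily for 2 weeks from day of inoculation, vehicle controls. At end, ascites collected after 0.2 ml saline i.p. under ether; alive/dead cells counted by trypan blue exclusion, percent dead per mouse; mean ± SE, LSD test.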

A short description of data set [8]: Growth inhibition of mouse EAC cells at 25 ug/ml after 2 hrs using trypan blue staining by Neubauer hemocytometry. It counts as functional. The settings on record: Ehrlich, read-out: GI. In short, it runs like this: (§2)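 EAC cells at 2.5 × 10^5 cells/ml in PBS were exposed to three compound concentrations for 2 h at 37 °C in 5% CO2. An equal volume of trypan blue was then added. Stained (dead) and unstained cells were counted on a Neubauer haemocytometer, and percent dead cells was calculated per test.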

Data set [9] can be described thus: Growth inhibition of mouse EAC cells at 50 ug/ml after 2 hrs using trypan blue staining by Neubauer hemocytometry. Type of data set: functional. Conditions: Ehrlich, read-out: GI. In outline:
as §2

The nature of data set [10]: Growth inhibition of mouse EAC cells at 100 ug/ml after 2 hrs using trypan blue staining by Neubauer hemocytometry. It counts as functional. Conditions: Ehrlich, read-out: GI. In short, it runs like this:
as §2

A further data set has as its system HepG2. Description: Cytotoxicity against human HepG2 cells after 48 hrs by sulforhodamine B assay. It counts as functional, cell-based. In outline:
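HepG2 monolayers were treated with graded concentrations (0–100 range) for 48 h at 37 °C. Cells were then fixed and stained with sulforhodamine B, excess dye was removed with acetic acid, and bound dye was dissolved in Tris-EDTA for colorimetric reading. Survival fraction was plotted against concentration.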
(In general: Sulforhodamine B stains cellular protein and so reports cell mass.)

In data set [11] the test system is Ehrlich. Description: Induction of apoptosis in mouse EAC cells transplanted in Albino mouse assessed as decrease in Bcl-2 level in cytoplasm of cells at 10 mg/kg, po QD for 2 weeks […] relative to control. Type of data set: functional, organism-based. Also on record: dose 10 mg/kg.
The subject of data set [12] is Ehrlich. The data set can be described thus: Induction of apoptosis in mouse EAC cells transplanted in Albino mouse assessed as increase in p53 level at 10 mg/kg, po QD for 2 weeks […] relative to control. Type of data set: functional, organism-based. Also on record: dose 10 mg/kg.

The source made the active and inactive calls. No cut-off for these calls is given here.

For orientation: LD50 means the dose expected to kill half of the subjects tested. As for `c1nc2nnnn2c2c1CCCC2`, the outcome in the data set on Ehrlich [1], in the data set on Ehrlich [2], with Ehrlich [6], with Ehrlich [11] and with Ehrlich [12] was Active. Besides, the Activity in data set [3] is 2.52 mL; in data set [4], 83.33%; in [7], 8.24%; in the data set on HepG2, “Dose-dependent effect”. Besides, the 50% lethal dose (LD50) at 48 h in data set [5] is 500 mg/kg. Besides, the inhibition of growth at 25 µg/mL in [8] came to 10%. The inhibition of growth at 50 µg/mL in data set [9] came to 25%. Besides, the inhibition of growth at 100 µg/mL in [10] was found to be 45%.

(Values after ChEMBL document CHEMBL1156963, “Regioselective one-pot synthesis and anti-proliferative and apoptotic effects of some novel tetrazolo[1,5-a]pyrimidine derivatives” (Bioorg Med Chem, 2010).)
